One test has as its system Kluyveromyces marxianus. As to the kind of experiment: In vitro evaluation of minimum inhibitory concentration against Candida pseudotropicalis 13. It counts as functional. In outline:
(§1)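 Stocks are 800 μg/mL in 50% ethanol. Each plate gets 10 μL of inoculum at 10^5 cfu/mL. Incubation at 25 °C, 48 h for yeasts and 120 h for dermatophytes and molds. Organisms are ATCC strains or clinical isolates.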

Test [1] concerns Mus sp. As to the kind of experiment: In vivo evaluation of % survival rate after peroral administration on 5th day at dose 2.5 mg/kg. It counts as functional. The settings on record: Mus sp., po.
The subject of another test is Rhodotorula mucilaginosa. Nature of the test: In vitro evaluation of minimum inhibitory concentration against Rhodotorula rubra 16. It counts as functional. To be noted: Rhodotorula mucilaginosa; read-out: MIC. Put shortly:
as §1

Another test concerns Candida parapsilosis. Nature of the test: In vitro evaluation of minimum inhibitory concentration against Candida parapsilosis 61. It counts as functional. Put shortly: as §1
Test [2] has as its system Candida albicans. Nature of the test: In vivo evaluation of minimum inhibitory concentration against Candida albicans 76. It counts as functional. In outline:
(§2)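 Broth macrodilution MIC following NCCLS M27-P, in RPMI-1640 buffered with 0.165 M MOPS. Fluconazole was dissolved in water and other drugs in DMSO. C. parapsilosis ATCC 22019 served as the reference strain in every run. MIC was the lowest concentration giving turbidity at or below the 80% inhibition standard.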

The subject of the next test is Aspergillus flavus. As to the kind of experiment: In vitro evaluation of minimum inhibitory concentration against Aspergillus flavus 19. It is filed as functional. The settings on record: Aspergillus flavus; read-out: MIC. Put shortly: as §1
In the next test the test system is Microsporum canis. As to the kind of experiment: In vitro evaluation of minimum inhibitory concentration against Microsporum canis 47. It counts as functional. To be noted: Microsporum canis; read-out: MIC. Put shortly: as §1
The test system of test [3] is Meyerozyma guilliermondii. As to the kind of experiment: In vitro evaluation of minimum inhibitory concentration against Candida guilliermondii 26. It is filed as functional. Put shortly: as §1
Test [4] has as its system Nakaseomyces glabratus. As to the kind of experiment: In vitro evaluation of minimum inhibitory concentration against Torulopsis glabrata 78. It is filed as functional. To be noted: Nakaseomyces glabratus; read-out: MIC. In outline: as §1
The next test has as its system Trichophyton rubrum. As to the kind of experiment: In vitro evaluation of minimum inhibitory concentration against Trichophyton rubrum 90. It is filed as functional. To be noted: Trichophyton rubrum; read-out: MIC. In outline: as §1
The next test has as its system Pichia kudriavzevii. As to the kind of experiment: In vitro evaluation of minimum inhibitory concentration against Candida krusei 70. It counts as functional. To be noted: Pichia kudriavzevii; read-out: MIC. Put shortly:
as §1

For a further test, the system named is Aspergillus niger. As to the kind of experiment: In vitro evaluation of minimum inhibitory concentration against Aspergillus niger 18. It is filed as functional. To be noted: Aspergillus niger; read-out: MIC. In outline: as §1
The subject of a further test is Nannizzia gypsea. As to the kind of experiment: In vitro evaluation of minimum inhibitory concentration against Microsporum gypseum 22. To be noted: Nannizzia gypsea; read-out: MIC. It counts as functional. Put shortly: as §1
For test [5], the system named is Mus sp. Nature of the test: In vivo evaluation of % survival rate after peroral administration on 9th day at dose 2.5 mg/kg. The settings on record: Mus sp., po. It counts as functional.
Test [6] concerns Mus sp. Nature of the test: In vivo evaluation of % survival rate after peroral administration on 3rd day at dose 2.5 mg/kg. It is filed as functional. The settings on record: Mus sp., po.
In a further test the test system is Aspergillus fumigatus. Nature of the test: In vitro evaluation of minimum inhibitory concentration against Aspergillus fumigatus 33. It counts as functional. The settings on record: Aspergillus fumigatus; read-out: MIC. Put shortly:
as §1

Test [7] has as its system Mus sp. Nature of the test: In vivo evaluation of % survival rate after peroral administration on 7th day at dose 2.5 mg/kg. It is filed as functional. To be noted: Mus sp., po.
Another test deals with Trichophyton benhamiae. As to the kind of experiment: In vitro evaluation of minimum inhibitory concentration against Trichophyton mentagrophytes 23. It is filed as functional, Arthroderma benhamiae. The settings on record: Trichophyton benhamiae; read-out: MIC. Put shortly: as §1
The test system of test [8] is Mus sp. Nature of the test: In vivo evaluation of % survival rate after peroral administration on 3rd day at dose 1 mg/kg. It counts as functional. The settings on record: route oral, 1 mg/kg.
Test [9] has as its system Candida albicans. As to the kind of experiment: In vitro evaluation of minimum inhibitory concentration against Candida albicans 76. It counts as functional. Put shortly:
as §1

The test system of test [10] is Mus sp. Nature of the test: In vivo evaluation of % survival rate after peroral administration on 7th day at dose 1 mg/kg. It counts as functional. To be noted: route oral, 1 mg/kg.
The subject of test [11] is Mus sp. As to the kind of experiment: In vivo evaluation of % survival rate after peroral administration on 5th day at dose 1 mg/kg. It counts as functional. To be noted: route oral, 1 mg/kg.
For test [12], the system named is Nakaseomyces glabratus. Nature of the test: In vivo Evaluation of minimum inhibitory concentration against Torulopsis glabrata 78. It counts as functional. To be noted: in the assay text read “In vitro” for “In vivo”. Put shortly: as §1
Test [13] deals with Mus sp. Nature of the test: In vivo evaluation of % survival rate after peroral administration on 9th day at dose 1 mg/kg. It counts as functional. The settings on record: route oral, 1 mg/kg.
The subject of another test is Candida tropicalis. Nature of the test: In vitro evaluation of minimum inhibitory concentration against Candida tropicalis 2.11. It counts as functional. Put shortly:
as §1

Test [14] concerns Candida albicans. Nature of the test: In vivo evaluation of minimum inhibitory concentration against Candida albicans 406. It is filed as functional. In outline: as §2
The subject of test [15] is Candida albicans. As to the kind of experiment: In vivo evaluation of minimum inhibitory concentration against Candida albicans 60. It is filed as functional. Put shortly:
as §2

The subject of test [16] is Mus musculus. As to the kind of experiment: In vivo evaluation of % survival rate after peroral administration on 7th day at dose 5 mg/kg. It is filed as functional. The settings on record: route oral.
The subject of test [17] is Mus musculus. As to the kind of experiment: In vivo evaluation of % survival rate after peroral administration on 3rd day at dose 5 mg/kg. It is filed as functional. The settings on record: route oral.
Test [18] relates to Mus musculus. Nature of the test: In vivo evaluation of % survival rate after peroral administration on 5th day at dose 5 mg/kg. It counts as functional. To be noted: route oral.
Test [19] has as its system Mus musculus. Nature of the test: In vivo evaluation of % survival rate after peroral administration on 9th day at dose 5 mg/kg. It is filed as functional. The settings on record: route oral.
In test [20] the test system is Rattus norvegicus. As to the kind of experiment: In vivo evaluation of antifungal activity against vaginal candidosis in rat at dose 0.5 mg/kg on 15th day. It counts as functional. In outline:
(§3)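 Female Wistar rats, 10 per group, received estradiol 25 mg/kg sc on day -5. On day 0 they were infected intravaginally with C. albicans by sterile swab. Infection was confirmed on day 3 by culturing the swab in TSB and then on Sabouraud agar. Oral dosing was once daily on days 3, 4 and 5; controls got vehicle only. Vaginal swabs taken on days 10 and 15 were cultured and read the next day.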

Test [21] concerns Rattus norvegicus. Nature of the test: In vivo evaluation of antifungal activity against vaginal candidosis in rat at dose 0.25 mg/kg on 15th day. It counts as functional. Put shortly: (§4)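 Groups of 10 female Wistar rats given estradiol 25 mg/kg sc on day -5, infected intravaginally with C. albicans by sterile swab on day 0; infection confirmed on day 3 by swab culture (TSB, then Sabouraud agar). Oral dosing once daily on days 3, 4, 5; vehicle controls. Vaginal swabs cultured on days 10 and 15; read-out % cured (culture-negative).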

The subject of test [22] is Rattus norvegicus. As to the kind of experiment: In vivo evaluation of antifungal activity against vaginal candidosis in rat at dose 0.5 mg/kg on 10th day. It counts as functional. Put shortly: as §3
In test [23] the test system is Rattus norvegicus. As to the kind of experiment: In vivo evaluation of antifungal activity against vaginal candidosis in rat at dose 0.25 mg/kg on 10th day. It counts as functional. Put shortly:
as §4

The mark [24] stands for this setting: Lodderomyces parapsilosis, read-out: MIC.
Where [25] appears, read: Meyerozyma guilliermondii, read-out: MIC.

In brackets after ≈: the same amount, converted by molar mass.

For `C[C@H]1N(C(=O)c2ccc(OC(F)(F)F)cc2)CC(=O)O[C@@]1(Cn1cncn1)c1ccc(F)cc1F` (racemic), the MIC – broadly, the smallest concentration in the dilution series that meets the test's criterion for growth inhibition – in the test on Kluyveromyces marxianus (Kluyveromyces marxianus, read-out: MIC) was 40 µg/mL (≈ 80.6 µM); in the test with Rhodotorula mucilaginosa it was more than 40 µg/mL; in the test on Candida parapsilosis (setting [24]) it was more than 80 µg/mL; with Candida albicans [2] it was 80 µg/mL (≈ 161 µM); with Aspergillus flavus, more than 80 µg/mL; in the test on Microsporum canis, more than 80 µg/mL. Further, the MIC (in test [3] (setting [25]); with Nakaseomyces glabratus [4]; with Trichophyton rubrum; in the test with Pichia kudriavzevii; in the test on Aspergillus niger; in the test with Nannizzia gypsea) was more than 80 µg/mL in each case. Further, the minimal inhibitory concentration (MIC) in the test on Aspergillus fumigatus and with Trichophyton benhamiae was more than 80 µg/mL in each case. In addition, the survival at 2.5 mg/kg is 100% in the test with Mus sp. [1], 90% with Mus sp. [5], 100% with Mus sp. [6] and 100% in the test with Mus sp. [7].

On to `C[C@H]1N(C(=O)c2ccc(C(F)(F)F)cc2)CC(=O)O[C@@]1(Cn1cncn1)c1ccc(Cl)cc1Cl` (stereo in doubt; (+)-32a), for which the MIC (against Kluyveromyces marxianus; against Candida parapsilosis; in the test on Candida albicans [9]; in test [3]; in the test with Nakaseomyces glabratus [12]; against Candida tropicalis) was more than 80 µg/mL in each case. For the same molecule, the minimal inhibitory concentration (MIC) against Candida albicans [14] and against Candida albicans [15] was more than 80 µg/mL in each case. The Survival in the test on Mus sp. [8], in the test on Mus sp. [10], in the test with Mus sp. [11] and in the test with Mus sp. [13] was 0% each time.

`C[C@H]1N(C(=O)c2ccc(C(F)(F)F)cc2)C[C@H](O)O[C@@]1(Cn1cncn1)c1ccc(F)cc1F` (stereo in doubt; (+)-39a): the minimal inhibitory concentration (MIC) in the test with Kluyveromyces marxianus, against Candida parapsilosis, against Candida albicans [14] and with Candida albicans [15] was more than 80 µg/mL in each case. Besides, the survival at 5 mg/kg with Mus musculus [16] was 0%; with Mus musculus [17], 40%; with Mus musculus [18] it was 0%; in the test with Mus musculus [19], 0%.

For the molecule `C[C@H]1N(C(=O)c2ccc(C(F)(F)F)cc2)CC(=O)O[C@@]1(Cn1cncn1)c1ccc(Cl)cc1Cl` (stereo in doubt; (-)-32a), the MIC with Kluyveromyces marxianus was 10 µg/mL (≈ 19.5 µM); in the test with Rhodotorula mucilaginosa, more than 80 µg/mL; with Candida parapsilosis (setting [24]), 40 µg/mL (≈ 77.9 µM); in the test on Aspergillus flavus, more than 80 µg/mL; against Candida albicans [9] it was 20 µg/mL (≈ 39 µM); in the test on Microsporum canis, more than 80 µg/mL. Also, the MIC in test [3] (setting [25]) was 80 µg/mL (≈ 156 µM); with Nakaseomyces glabratus [4], more than 80 µg/mL; in the test with Trichophyton rubrum, more than 80 µg/mL; in the test on Pichia kudriavzevii, more than 80 µg/mL; in the test on Aspergillus niger it was more than 80 µg/mL; with Nannizzia gypsea it was more than 80 µg/mL. Further, the MIC was more than 80 µg/mL in the test on Aspergillus fumigatus; 40 µg/mL (≈ 77.9 µM) in the test with Candida tropicalis (Candida tropicalis, read-out: MIC); more than 80 µg/mL in the test with Trichophyton benhamiae; 5 µg/mL (≈ 9.74 µM) with Candida albicans [14]; 10 µg/mL (≈ 19.5 µM) against Candida albicans [15]. Moreover, the Survival in the test with Mus sp. [8] worked out at 100%; with Mus sp. [10] it was 70%; in the test on Mus sp. [11], 100%; with Mus sp. [13], 10%. For the same molecule, the Cure rate in the test with Rattus norvegicus [20] came out at 100%; in the test with Rattus norvegicus [21] it was 70%; with Rattus norvegicus [22], 80%; with Rattus norvegicus [23], 70%.

The record behind these values is ChEMBL document CHEMBL1128448, “Synthesis and antifungal activity of new azole derivatives containing an N-acylmorpholine ring” (1995).
